Measured values published in ChEMBL document CHEMBL4765426, “Design, synthesis and in vitro anti-influenza A virus evaluation of novel quinazoline derivatives containing S-acetamide and NH-acetamide moieties at C-4” (Eur J Med Chem, 2020).
Active and inactive are the calls of the source.

Legend:
[1] = tested on: Influenza A virus; test: Antiviral activity against Influenza A virus A/WSN/33(H1N1) infected in HEK293T-Gluc cells assessed as inhibition of virus infection at 10 uM pretreated for 2 hrs followed by viral infection and measured after 24 hrs by Gaussia luciferase reporter gene assay; type: functional; settings: A/WSN/1933(H1N1), HEK-293T, time 26 hrs
In short: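 A single-concentration screen at 10 μM was run against A/WSN/33 (H1N1) in HEK293T-Gluc reporter cells. These cells carry a stably transfected pLenti6-Gluc construct expressing negative-strand Gaussia luciferase RNA that is converted to positive strand upon infection. Inhibition ratio of infection was read from Gluc activity.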

[2] = tested on: Influenza A virus; test: Antiviral activity against Influenza A virus A/WSN/33(H1N1) infected in HEK293T-Gluc cells pretreated for 2 hrs followed by viral infection and measured after 24 hrs by Gaussia luciferase reporter gene assay; type: functional, organism-based; settings: A/WSN/1933(H1N1), HEK-293T
In short: (§1)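 Reporter cells were HEK293T cells stably transfected with pLenti6-Gluc, which constitutively expresses negative-strand Gaussia luciferase RNA that becomes positive-strand on IAV infection. Cells were infected with A/WSN/33 or A/PR/8/1934 (H1N1). Antiviral activity was read as Gluc signal, and IC50 values were derived. Ribavirin served as positive control.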

[3] = Cytotoxicity against human HEK293T cells assessed as reduction in cell viability after 48 hrs by CCK8 assay; type: cell-based, HEK-293T
[4] = Selectivity index, ratio of CC50 for human HEK293T cells to IC50 for Influenza A virus A/WSN/33(H1N1) infected in HEK293T-Gluc cells; type: toxicity, cell-based; settings: read-out: Ratio CC50/IC50
[5] = Cytotoxicity against human A549 cells assessed as reduction in cell viability after 48 hrs by CCK8 assay; type: cell-based
[6] = tested on: Influenza A virus; test: Antiviral activity against Influenza A virus A/PR/8/34 (H1N1) infected in HEK293T-Gluc cells pretreated for 2 hrs followed by viral infection and measured after 24 hrs by Gaussia luciferase reporter gene assay; type: functional, organism-based; settings: A/Puerto Rico/8/1934(H1N1), HEK-293T; in short: as §1
[7] = tested on: Influenza A virus; test: Antiviral activity against Influenza A virus A/WSN/33(H1N1)) infected in A549 cells assessed as inhibition of virus replication at early stage at 2.5 uM after 2 to 4 hrs post infection by time of addition assay; type: functional, organism-based; settings: A/WSN/1933(H1N1), time 2-4 hrs
In short: (§2)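 For time-of-addition, A549 cells were inoculated with single-cycle A/WSN/33 (H1N1) virus at MOI 0.2, and compound was added at 2.5 μM. Viral yield was measured as Gluc activity at 11 h post-infection. DMSO served as negative control and ribavirin (30 μM) as positive control.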

[8] = tested on: Influenza A virus; test: Antiviral activity against Influenza A virus A/WSN/33(H1N1)) infected in A549 cells assessed as reduction in viral yield at 2.5 uM preincubated before viral infection by time of addition assay; type: functional, organism-based; settings: A/WSN/1933(H1N1); in short: as §2
[9] = tested on: Influenza A virus; test: Antiviral activity against Influenza A virus A/WSN/33(H1N1) infected in HEK293T cells co-transfected with NP/PA/PB1/PB2/pol-LUC/SV40-Renilla assessed as inhibition of viral RNA transcription and replication after 24 hrs by mini-genome replicon system based luciferase assay; type: functional, organism-based; settings: A/WSN/1933(H1N1), dose 1.25-2.5 µM
In short: (§3)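 In the mini-genome replicon assay, HEK293T cells were transfected with pCAGGS plasmids encoding PB2, PB1, PA and NP, plus pol-LUC and SV40-Renilla, with or without compound (1.25 or 2.5 μM). Firefly and Renilla luciferase were measured 24 h post-transfection and compared against negative control (p<0.01 threshold).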

[10] = tested on: Influenza A virus; test: Antiviral activity against Influenza A virus A/WSN/33(H1N1) infected in HEK293T cells co-transfected with NP/PA/PB1/PB2/pol-LUC/SV40-Renilla assessed as inhibition of viral RNA transcription and replication at 2.5 uM after 24 hrs by mini-genome replicon system based luciferase assay; type: functional, A/WSN/1933(H1N1); set-up: scale not given: the % may be the effect or the level left; in short: as §3
[11] = Elimination rate constant in Sprague-Dawley rat at 1.25 mg/kg, iv measured up to 24 hrs by HPLC analysis; type: ADME, organism-based; settings: in vivo
In short: (§4)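 Male Sprague-Dawley rats (n = 3 per route) received a single intravenous dose (1.25 mg/kg) or a single oral dose (25 mg/kg). Plasma concentrations were followed over time, and PK parameters were derived from them. Values are reported as mean ± deviation.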

[12] = Elimination rate constant in Sprague-Dawley rat at 25 mg/kg, po measured up to 24 hrs by HPLC analysis; type: ADME, organism-based; settings: in vivo; in short: as §4
[13] = Half life in Sprague-Dawley rat at 1.25 mg/kg, iv measured up to 24 hrs by HPLC analysis; type: ADME, organism-based; settings: in vivo; in short: as §4
[14] = Half life in Sprague-Dawley rat at 25 mg/kg, po measured up to 24 hrs by HPLC analysis; type: ADME, organism-based; settings: in vivo; in short: as §4
[15] = Tmax in Sprague-Dawley rat at 25 mg/kg, po measured up to 24 hrs by HPLC analysis; type: ADME, organism-based; settings: in vivo; in short: as §4
[16] = Cmax in Sprague-Dawley rat at 1.25 mg/kg, iv measured up to 24 hrs by HPLC analysis; type: ADME, organism-based; set-up: route intravenous, dose 1.25 mg/kg, time <=24; settings: in vivo; in short: as §4
[17] = Cmax in Sprague-Dawley rat at 25 mg/kg, po measured up to 24 hrs by HPLC analysis; type: ADME, organism-based; set-up: route oral, dose 25 mg/kg, time <=24; settings: in vivo; in short: as §4
[18] = Initial plasma concentration in Sprague-Dawley rat at 1.25 mg/kg, iv measured up to 24 hrs by HPLC analysis; type: ADME, organism-based; in short: as §4
[19] = AUC (0 to t) in Sprague-Dawley rat at 1.25 mg/kg, iv measured up to 24 hrs by HPLC analysis; type: ADME, organism-based; set-up: route intravenous, dose 1.25 mg/kg, time <=24; settings: in vivo; in short: as §4
[20] = AUC (0 to t) in Sprague-Dawley rat at 25 mg/kg, po measured up to 24 hrs by HPLC analysis; type: ADME, organism-based; set-up: route oral, dose 25 mg/kg, time <=24; settings: in vivo; in short: as §4
[21] = AUC (0 to infinity) in Sprague-Dawley rat at 1.25 mg/kg, iv measured up to 24 hrs by HPLC analysis; type: ADME, organism-based; set-up: route intravenous, dose 1.25 mg/kg, time <=24; settings: in vivo; in short: as §4
[22] = AUC (0 to infinity) in Sprague-Dawley rat at 25 mg/kg, po measured up to 24 hrs by HPLC analysis; type: ADME, organism-based; set-up: route oral, dose 25 mg/kg, time <=24; settings: in vivo; in short: as §4
[23] = AUMC (0 to t) in Sprague-Dawley rat at 1.25 mg/kg, iv measured up to 24 hrs by HPLC analysis; type: ADME, organism-based; settings: in vivo; in short: as §4
[24] = AUMC (0 to t) in Sprague-Dawley rat at 25 mg/kg, po measured up to 24 hrs by HPLC analysis; type: ADME, organism-based; settings: in vivo; in short: as §4
[25] = AUMC (0 to infinity) in Sprague-Dawley rat at 1.25 mg/kg, iv measured up to 24 hrs by HPLC analysis; type: ADME, organism-based; settings: in vivo; in short: as §4
[26] = AUMC (0 to infinity) in Sprague-Dawley rat at 25 mg/kg, po measured up to 24 hrs by HPLC analysis; type: ADME, organism-based; settings: in vivo; in short: as §4
[27] = Clearance in Sprague-Dawley rat at 1.25 mg/kg, iv measured up to 24 hrs by HPLC analysis; type: ADME, organism-based; settings: in vivo; in short: as §4
[28] = Mean residence time in Sprague-Dawley rat at 1.25 mg/kg, iv measured up to 24 hrs by HPLC analysis; type: ADME, organism-based; settings: in vivo; in short: as §4
[29] = Mean residence time in Sprague-Dawley rat at 25 mg/kg, po measured up to 24 hrs by HPLC analysis; type: ADME, organism-based; settings: in vivo; in short: as §4
[30] = Volume of distribution at steady state in Sprague-Dawley rat at 1.25 mg/kg, iv measured up to 24 hrs by HPLC analysis; type: ADME, organism-based; settings: in vivo, read-out: Vdss; in short: as §4
[31] = Oral bioavailability in Sprague-Dawley rat at 25 mg/kg measured up to 24 hrs by HPLC analysis; type: ADME, organism-based; settings: in vivo; in short: as §4

## O=C(COc1cccc2ccccc12)Nc1ccc(F)cc1
[1]
  inhibition at 10 µM: 78%
[2]
  IC50: 5.22 µM
[3]
  CC50 at 48 h: > 100 µM
[4]
  selectivity ratio: > 19.1

## NC(=O)c1ncn([C@@H]2O[C@H](CO)[C@@H](O)[C@H]2O)n1 [RIBAVIRIN]
[3]
  CC50 at 48 h: > 100 µM
[4]
  selectivity ratio: > 6.51

## CN1CCN(c2nc(NCC(=O)NCc3ccccc3)c3ccccc3n2)CC1
[2]
  IC50: 11.5 µM
[3]
  CC50 at 48 h: > 100 µM
[4]
  selectivity ratio: > 8.72

## CCOc1ccc(NC(=O)CSc2c[nH]c3ccc(Br)cc23)cc1
[5]
  CC50 at 48 h: 71.4 µM
[1]
  inhibition at 10 µM: 90.2%
[2]
  IC50: 4.18 µM
[3]
  CC50 at 48 h: 44 µM
[4]
  selectivity ratio: 10.5
[6]
  IC50: 0.33 µM

## O=C(CNc1nc(N2CCCC2)nc2ccccc12)Nc1ccc2ccccc2c1
[5]
  CC50 at 48 h: 4.77 µM
[1]
  inhibition at 10 µM: 99.8%
[2]
  IC50: 1.29 µM
[3]
  CC50 at 48 h: 59.9 µM
[4]
  selectivity ratio: 46.5
[6]
  IC50: 0.63 µM
[7]
  Activity: Active
[8]
  Activity: inactive
[9]
  Activity: Dose-dependent effect
[10]
  Activity: 80%
[11]
  k el at 24 h: 0.000286 s⁻¹
[12]
  k el at 24 h: 8.89e-05 s⁻¹
[13]
  half-life: 40.8 min
[14]
  half-life: 135 min
[15]
  Tmax: 19.8 min
[16]
  Cmax: 58 ng/mL
[17]
  Cmax: 78.6 ng/mL
[18]
  C0 at 24 h: 80.8 ng/mL
[19]
  AUC(0-t) at 24 h: 34.9 ng·h/mL
[20]
  AUC(0-t) at 24 h: 157 ng·h/mL
[21]
  AUC(0-inf): 39.2 ng·h/mL
[22]
  AUC(0-inf): 183 ng·h/mL
[23]
  AUMCt: 18 hr.hr.ng/ml
[24]
  AUMCt: 313 hr.hr.ng/ml
[25]
  AUMC: 30.6 hr.hr.ng/ml
[26]
  AUMC: 553 hr.hr.ng/ml
[27]
  clearance: 557 mL/min/kg
[28]
  MRT: 47.4 min
[29]
  MRT: 191 min
[30]
  Vd: 26.6 L/kg
[31]
  bioavailability: 22.5%

## O=C(CSc1nc(N2CCCC2)nc2ccccc12)NC1CC1
[2]
  IC50: 38.2 µM
[3]
  CC50 at 48 h: > 100 µM
[4]
  selectivity ratio: > 2.61

## CCN(CC)c1nc(SCC(=O)NCc2ccccc2)c2ccccc2n1
[2]
  IC50: 19.2 µM
[3]
  CC50 at 48 h: > 100 µM
[4]
  selectivity ratio: > 5.22

## O=C(CNc1nc(N2CCCC2)nc2ccccc12)Nc1ccccc1
[5]
  CC50 at 48 h: 19 µM
[1]
  inhibition at 10 µM: 95.8%
[2]
  IC50: 1.88 µM
[3]
  CC50 at 48 h: 23.3 µM
[4]
  selectivity ratio: 12.4
[6]
  IC50: 1.47 µM
